The source of these data is ChEMBL document CHEMBL1146219, “Synthesis and evaluation of novel radioiodinated benzamides for malignant melanoma” (J Med Chem, 2007).

Data set [1] can be described thus: Lipophilicity, log P at pH 7.5. It counts as physicochemical. Conditions: buffer.
Data set [2] in a line: Displacement of [3H]DTG from sigma 2 receptor in guinea pig brain membrane. The class given is cell membranes, Cavia porcellus. Summed up:
(§1)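 Guinea pig brain membranes, incubated in duplicate for 2 h at 25 °C in Tris-HCl pH 8.0. Benzamide 10⁻¹⁰ to […] against 2 nM [³H]-(+)-pentazocine (σ₁) or 2 nM [³H]DTG plus 100 nM (+)-pentazocine (σ₂). Nonspecific binding defined with 1 µM haloperidol. GF/B filtration, bound activity by β-scintillation counting, giving IC50 then Ki. Full curves run only where 10⁻⁵ M inhibited >90%.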
In general terms: Loss of bound radioactivity is the signal in a displacement assay; it reports binding, not function.

In data set [3] the target is Sigma non-opioid intracellular receptor 1 (Cavia porcellus, UniProt Q60492). Description: Displacement of [3H](+)-pentazocine from sigma 1 receptor in guinea pig brain membrane. It counts as cell membranes. Summed up: as §1
Chain of Sigma non-opioid intracellular receptor 1 (Q60492 whole entry): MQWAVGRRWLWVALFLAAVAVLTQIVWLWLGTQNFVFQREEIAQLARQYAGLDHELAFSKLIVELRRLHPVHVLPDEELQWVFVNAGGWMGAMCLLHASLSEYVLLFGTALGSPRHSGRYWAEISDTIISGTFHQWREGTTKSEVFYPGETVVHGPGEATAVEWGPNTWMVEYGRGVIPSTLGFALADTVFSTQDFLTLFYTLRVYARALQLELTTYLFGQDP
For data set [4], the system named is Kidney. Description: Biodistribution in kidney of B16F0 tumor bearing C57BL/6J mouse at 0.37-0.74 MBq, iv after 6 hrs. It counts as ADME, organism-based. The conditions noted are these: in vivo. The gist of the method: (§2)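 Female C57BL/6J mice (15-18 g) were given B16F0 cells subcutaneously in the left flank (0.1 mL of 3 × 10⁶ viable cells/mL in Ca²⁺/Mg²⁺-free PBS) at 6-7 weeks and used after ten days. [¹²³I]benzamide (0.37-0.74 MBq, 100 µL, saline) was injected via the tail vein. Groups of n = 5 were killed by CO₂ and cervical dislocation. Organs were weighed and γ-counted, and the carcass was counted too.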

The subject of data set [5] is Heart. The data set is described as follows: Biodistribution in heart of B16F0 tumor bearing C57BL/6J mouse at 0.37-0.74 MBq, iv after 6 hrs. It counts as ADME, organism-based. Conditions: in vivo. The gist of the method:
as §2

The test system of data set [6] is Brain. The data set is described as follows: Biodistribution in brain of B16F0 tumor bearing C57BL/6J mouse at 0.37-0.74 MBq, iv after 1 hr. The class given is ADME, organism-based. Conditions: in vivo. The gist of the method: as §2
For data set [7], the system named is Liver. Description: Biodistribution in liver of B16F0 tumor bearing C57BL/6J mouse at 0.37-0.74 MBq, iv after 48 hrs. It counts as ADME, organism-based. Conditions: in vivo. The gist of the method:
as §2

Data set [8] concerns Liver. The data set is described as follows: Biodistribution in liver of B16F0 tumor bearing C57BL/6J mouse at 0.37-0.74 MBq, iv after 6 hrs. The conditions noted are these: in vivo. The class given is ADME, organism-based. The gist of the method: as §2
Data set [9] concerns Lung. Description: Biodistribution in lung of B16F0 tumor bearing C57BL/6J mouse at 0.37-0.74 MBq, iv after 48 hrs. The conditions noted are these: in vivo. The class given is ADME, organism-based. Summed up:
as §2

The nature of data set [10]: Biodistribution in melanoma of B16F0 tumor bearing C57BL/6J mouse at 0.37-0.74 MBq, iv after 48 hrs. The class given is ADME, organism-based, B16-F0. The conditions noted are these: in vivo. Summed up:
as §2

Data set [11] can be described thus: Biodistribution in melanoma of B16F0 tumor bearing C57BL/6J mouse at 0.37-0.74 MBq, iv after 72 hrs. It counts as ADME, organism-based, B16-F0. Conditions: in vivo. The gist of the method: (§3)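 Female C57BL/6J mice (15-18 g) carrying s.c. B16F0 flank tumors (0.1 mL of 3 × 10⁶ viable cells per mL in Ca²⁺/Mg²⁺-free PBS, inoculated at 6-7 weeks, used 10 days later). [¹²³I]tracer 0.37-0.74 MBq in saline, 100 µL, tail-vein i.v. Groups of n = 5 killed at 1-72 h. Organs weighed and γ-counted, carcass activity also counted, values as %ID/g.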

Data set [12] relates to Brain. The data set is described as follows: Biodistribution in brain of B16F0 tumor bearing C57BL/6J mouse at 0.37-0.74 MBq, iv after 48 hrs. It counts as ADME, organism-based. Conditions: in vivo. The gist of the method: as §2
Data set [13] has as its system Kidney. The data set is described as follows: Biodistribution in kidney of B16F0 tumor bearing C57BL/6J mouse at 0.37-0.74 MBq, iv after 48 hrs. The class given is ADME, organism-based. Conditions: in vivo. Summed up: as §2
Data set [14] has as its system Heart. Description: Biodistribution in heart of B16F0 tumor bearing C57BL/6J mouse at 0.37-0.74 MBq, iv after 1 hr. The class given is ADME, organism-based. Conditions: in vivo. Summed up: as §2
Data set [15] deals with Blood. Description: Biodistribution in blood of B16F0 tumor bearing C57BL/6J mouse at 0.37-0.74 MBq, iv after 6 hrs. It counts as ADME, organism-based. The conditions noted are these: in vivo. Summed up:
as §2

Data set [16] can be described thus: Biodistribution in melanoma of B16F0 tumor bearing C57BL/6J mouse at 0.37-0.74 MBq, iv after 1 hr. Conditions: in vivo. It counts as ADME, organism-based, B16-F0. Summed up: as §2
The test system of data set [17] is Lung. Description: Biodistribution in lung of B16F0 tumor bearing C57BL/6J mouse at 0.37-0.74 MBq, iv after 24 hrs. It counts as ADME, organism-based. The conditions noted are these: in vivo. The gist of the method: as §2
Data set [18] has as its system Kidney. The data set is described as follows: Biodistribution in kidney of B16F0 tumor bearing C57BL/6J mouse at 0.37-0.74 MBq, iv after 72 hrs. It counts as ADME, organism-based. The conditions noted are these: in vivo. The gist of the method:
as §2

Data set [19] has as its system Brain. The data set is described as follows: Biodistribution in brain of B16F0 tumor bearing C57BL/6J mouse at 0.37-0.74 MBq, iv after 6 hrs. Conditions: in vivo. It counts as ADME, organism-based. The gist of the method: as §2
The subject of data set [20] is Kidney. Description: Biodistribution in kidney of B16F0 tumor bearing C57BL/6J mouse at 0.37-0.74 MBq, iv after 24 hrs. It counts as ADME, organism-based. The conditions noted are these: in vivo. The gist of the method:
as §2

Data set [21] concerns Heart. The data set is described as follows: Biodistribution in heart of B16F0 tumor bearing C57BL/6J mouse at 0.37-0.74 MBq, iv after 24 hrs. It counts as ADME, organism-based. The conditions noted are these: in vivo. Summed up:
as §2

The subject of data set [22] is Brain. Description: Biodistribution in brain of B16F0 tumor bearing C57BL/6J mouse at 0.37-0.74 MBq, iv after 24 hrs. The class given is ADME, organism-based. Conditions: in vivo. Summed up: as §2
The nature of data set [23]: Biodistribution in melanoma of B16F0 tumor bearing C57BL/6J mouse at 0.37-0.74 MBq, iv after 24 hrs. The class given is ADME, organism-based, B16-F0. The conditions noted are these: in vivo. The gist of the method: as §2
Data set [24] has as its system Heart. The data set is described as follows: Biodistribution in heart of B16F0 tumor bearing C57BL/6J mouse at 0.37-0.74 MBq, iv after 48 hrs. It counts as ADME, organism-based. Conditions: in vivo. Summed up: as §2
Data set [25] has as its system Lung. Description: Biodistribution in lung of B16F0 tumor bearing C57BL/6J mouse at 0.37-0.74 MBq, iv after 6 hrs. It counts as ADME, organism-based. The conditions noted are these: in vivo. The gist of the method: as §2
Data set [26] has as its system Liver. The data set is described as follows: Biodistribution in liver of B16F0 tumor bearing C57BL/6J mouse at 0.37-0.74 MBq, iv after 1 hr. The conditions noted are these: in vivo. The class given is ADME, organism-based. The gist of the method:
as §2

In data set [27] the test system is Liver. Description: Biodistribution in liver of B16F0 tumor bearing C57BL/6J mouse at 0.37-0.74 MBq, iv after 72 hrs. It counts as ADME, organism-based. The conditions noted are these: in vivo. The gist of the method:
as §2

For data set [28], the system named is Kidney. Description: Biodistribution in kidney of B16F0 tumor bearing C57BL/6J mouse at 0.37-0.74 MBq, iv after 1 hr. It counts as ADME, organism-based. The conditions noted are these: in vivo. The gist of the method:
as §2

Data set [29] relates to Blood. Description: Biodistribution in blood of B16F0 tumor bearing C57BL/6J mouse at 0.37-0.74 MBq, iv after 24 hrs. Conditions: in vivo. It counts as ADME, organism-based. The gist of the method: as §2
Data set [30] has as its system Blood. Description: Biodistribution in blood of B16F0 tumor bearing C57BL/6J mouse at 0.37-0.74 MBq, iv after 48 hrs. The class given is ADME, organism-based. The conditions noted are these: in vivo. The gist of the method:
as §2

Data set [31] relates to Blood. The data set is described as follows: Biodistribution in blood of B16F0 tumor bearing C57BL/6J mouse at 0.37-0.74 MBq, iv after 1 hr. It counts as ADME, organism-based. The conditions noted are these: in vivo. Summed up: as §2
Data set [32] relates to Lung. Description: Biodistribution in lung of B16F0 tumor bearing C57BL/6J mouse at 0.37-0.74 MBq, iv after 1 hr. The class given is ADME, organism-based. Conditions: in vivo. The gist of the method: as §2
The test system of data set [33] is Blood. The data set is described as follows: Biodistribution in blood of B16F0 tumor bearing C57BL/6J mouse at 0.37-0.74 MBq, iv after 72 hrs. Conditions: in vivo. It counts as ADME, organism-based. The gist of the method: as §2
Data set [34] in a line: Biodistribution in melanoma of B16F0 tumor bearing C57BL/6J mouse at 0.37-0.74 MBq, iv after 6 hrs. The class given is ADME, organism-based, B16-F0. The conditions noted are these: in vivo. The gist of the method:
as §3

Data set [35] has as its system Liver. Description: Biodistribution in liver of B16F0 tumor bearing C57BL/6J mouse at 0.37-0.74 MBq, iv after 24 hrs. The class given is ADME, organism-based. Conditions: in vivo. Summed up: as §2
Data set [36] deals with Heart. The data set is described as follows: Biodistribution in heart of B16F0 tumor bearing C57BL/6J mouse at 0.37-0.74 MBq, iv after 72 hrs. Conditions: in vivo. It counts as ADME, organism-based. Summed up:
as §2

Structures are written as SMILES.

The logD is the decadic logarithm of the distribution of all forms, ionised or not, between an organic phase and buffer at a given pH. Low readings indicate a more hydrophilic compound, high ones a more lipophilic compound. In general, Ki refers to a measure of affinity in units of concentration, obtained from inhibition or displacement.

In data set [1], `COc1cc(NC(C)=O)c(I)cc1C(=O)NCCCCN(C)C(C)C` registered a logD of 0.75. Moreover, the Ki came to 5.4 µM in data set [2] and 5.2 µM in data set [3].
`CCN(CC)CCNC(=O)c1cc(I)c(NS(=O)(=O)c2ccc(C)cc2)cc1OC` gave a pH-dependent lipophilicity (logD) in [1] of 1.95. For the same compound, the results for the Ki in data set [2] and in data set [3] were over 100 µM and 0.65 µM, respectively.
With `CCN(CC)CCNC(=O)c1cc([123I])c(NC(C)=O)cc1OC`, the Drug uptake in data set [4] is 0.44 % ID/g; in data set [5], 0.31 % ID/g; in [6], 0.13 % ID/g; in [7], 0.51 % ID/g; in [8], 2.3 % ID/g; in data set [9], 0.07 % ID/g. Moreover, the Drug uptake stood at 3.4 % ID/g in [10]; 2.2 % ID/g in data set [11]; 0.01 % ID/g in data set [12]; 0.04 % ID/g in data set [13]; 0.79 % ID/g in data set [14]; 0.35 % ID/g in data set [15]. In addition, the Drug uptake in data set [16] is listed as 9.6 % ID/g; in data set [17] it was 0.09 % ID/g; in [18], 0.06 % ID/g; in data set [19], 0.02 % ID/g; in data set [20], 0.08 % ID/g; in [21] it was 0.12 % ID/g. For the same compound, the Drug uptake came out at 0.01 % ID/g in [22]; 5.2 % ID/g in data set [23]; 0.07 % ID/g in data set [24]; 0.4 % ID/g in [25]; 9 % ID/g in [26]; 0.28 % ID/g in data set [27]. The Drug uptake is on record as 2.3 % ID/g in data set [28]; 0.08 % ID/g in data set [29]; 0.03 % ID/g in [30]; 0.98 % ID/g in data set [31]; 1.3 % ID/g in data set [32]; 0.06 % ID/g in [33]. For the same compound, the Drug uptake in data set [34] is listed as 8.5 % ID/g; in data set [35], 1.1 % ID/g; in data set [36], 0.18 % ID/g.
With `CCN(CC)CCNC(=O)c1cc(I)c(NS(C)(=O)=O)cc1OC`, the log distribution coefficient (logD) in data set [1] amounted to 0.82. The Ki in data set [2] came out at 45 µM; in data set [3], 0.8 µM.
